Measurements published in article PMC8223195 (Molecular Diversity, 2021).

Legend:
[1] = test system: HCT-116 (colorectal carcinoma); test: IncuCyte real-time proliferation assay, HCT-116; assay type: cell-based; conditions: HCT-116, 72 h; * mean of two independent experiments ± SEM
[2] = test system: Z-138 (non-Hodgkin lymphoma); test: IncuCyte real-time proliferation assay, Z-138; assay type: cell-based; conditions: Z-138, 72 h; * mean of two independent experiments ± SEM
LN-229 (glioblastoma) = test: IncuCyte real-time proliferation assay, LN-229; assay type: cell-based; conditions: LN-229, 72 h
[3] = test system: Capan-1 (pancreatic adenocarcinoma); test: IncuCyte real-time proliferation assay, Capan-1; assay type: cell-based
hCoV-229E = assay type: cell-based, human corona virus 229E; conditions: for EC50: (*) mean of three independent experiments ± SEM
[4] = test system: NCI-H460 (lung carcinoma); test: IncuCyte real-time proliferation assay, NCI-H460; assay type: cell-based; conditions: NCI-H460, 72 h; * mean of two independent experiments ± SEM
[5] = test system: K-562 (chronic myeloid leukemia); test: IncuCyte real-time proliferation assay, K-562; assay type: cell-based; conditions: K-562, 72 h; * mean of two independent experiments ± SEM
[6] = test system: DND-41 (acute lymphoblastic leukemia); test: IncuCyte real-time proliferation assay, DND-41; assay type: cell-based; conditions: DND-41, 72 h; * mean of two independent experiments ± SEM
[7] = test system: HL-60 (acute myeloid leukemia); test: IncuCyte real-time proliferation assay, HL-60; assay type: cell-based; conditions: HL-60, 72 h; * mean of two independent experiments ± SEM
[8] = test system: peripheral blood mononuclear cells (PBMCs); test: In vitro apoptosis induction assay in PBMC; assay type: cell-based; conditions: 72 h
In short: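 Counter-screen on normal PBMCs from two healthy donors. Cells were exposed to graded test-compound concentrations with Caspase-3/7 Green Reagent added. Activated intracellular caspase-3/7 cleaves the reagent at its DEVD motif, marking apoptotic cells. Propidium iodide staining separated dead from live cells. Read-out: numbers of apoptotic and dead cells.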

[9] = test system: alpha-tubulin in HEp-2 cells; test: Tubulin immune fluorescence staining in HEp-2 cells; assay type: cell-based, human; conditions: HEp-2 cells treated for 3 h
[10] = * mean of two independent experiments ± SEM
[11] = Capan-1, 72 h, * mean of two independent experiments ± SEM

| Structure (SMILES) | CC50 (HEL 299 cells) | IC50 [1] | IC50 [2] | IC50 (LN-229 (glioblastoma); [10]) | IC50 [3, 11] | selectivity index (hCoV-229E) | EC50 (hCoV-229E) | IC50 [4] | IC50 [5] | IC50 [6] | IC50 [7] | viability of normal PBMCs ([8]; PBMC from two healthy donors, 100 to 0.16 µM) | number of apoptotic and dead cells ([8]; PBMC, 100 µM, caspase-3/7 and PI) | polymerization of tubulin [9] | IC50 (LN-229 (glioblastoma); Homo sapiens) | IC50 ([3]; Homo sapiens, CAPAN-1, 72 h) |
| --- | --- | --- | --- | --- | --- | --- | --- | --- | --- | --- | --- | --- | --- | --- | --- | --- |
| Cc1ccc(C(=O)C2Sc3nnc(-n4nc(C)cc4C)n3NC2c2ccccc2Br)cc1 (racemic) [Compound 5f, ( ±)-(6-(2-Bromophenyl)-3-(3,5-dimethyl-1H-pyrazol-1-yl)-6,7-dihydro-5H-[1,2,4]triazolo[3,4-b][1,3,4]thiadiazin-7-yl)(p-tolyl)methanone] | > 100 µM | > 100 µM | > 100 µM | > 100 µM | > 100 µM | favorable selectivity indexes | 3.2 ± 1.8 µM | > 100 µM | > 100 µM | > 100 µM | > 100 µM |  |  |  |  |  |
| Cc1ccc(C(=O)C2Sc3nnc(-n4nc(C)cc4C)n3NC2c2cc(F)c(F)c(F)c2)cc1 (racemic) [Compound 5j, ( ±)-(3-(3,5-Dimethyl-1H-pyrazol-1-yl)-6-(3,4,5-trifluorophenyl)-6,7-dihydro-5H-[1,2,4]triazole [3,4-b][1,3,4]thiadiazin-7-yl)(p-tolyl)methanone] | 23.8 µM | 2.5 ± 0.09 µM | 1.9 ± 0.03 µM | 2.7 ± 0.2 µM | 2.3 ± 0.2 µM |  | > 100 µM | 56 µM | 3.4 ± 0.2 µM | 2.4 ± 0.4 µM | 13 ± 2.8 µM | did not inhibit the viability | small increase in the number of apoptotic and dead cells | inhibit the polymerization of tubulin in a dose-dependent manner |  |  |
| Cc1cc(C)n(-c2nnc3n2NC(c2ccccc2Br)C(C(=O)c2ccc(F)cc2)S3)n1 (racemic) [Compound 5e, ( ±)-(6-(2-Bromophenyl)-3-(3,5-dimethyl-1H-pyrazol-1-yl)-6,7-dihydro-5H-[1,2,4]triazolo[3,4-b][1,3,4]thiadiazin-7-yl)(4-fluorophenyl)methanone] | > 100 µM | > 100 µM | > 100 µM | > 100 µM | > 100 µM |  | > 100 µM | > 100 µM | > 100 µM | > 100 µM | > 100 µM |  |  |  |  |  |
| COc1ccc(C2=C(C(=O)c3ccc([N+](=O)[O-])cc3)Sc3nnc(-n4nc(C)cc4C)n3N2)c(OC)c1 [Compound 5p, ( ±)-(6-(2,4-dimethoxyphenyl)-3-(3,5-dimethyl-1H-pyrazol-1-yl)-5H-[1,2,4]triazolo[3,4-b][1,3,4]thiadiazin-7-yl)(4-nitrophenyl)methanone] | > 100 µM | > 100 µM | > 100 µM | > 100 µM | > 100 µM |  | > 100 µM | > 100 µM | > 100 µM | > 100 µM | > 100 µM |  |  |  |  |  |
| COc1ccc(C(=O)C2Sc3nnc(-n4nc(C)cc4C)n3NC2c2ccccc2Cl)cc1 (racemic) [Compound 5n, ( ±)-(6-(2-Chlorophenyl)-3-(3,5-dimethyl-1H-pyrazol-1-yl)-6,7-dihydro-5H-[1,2,4]triazolo[3,4-b][1,3,4]thiadiazin-7-yl)(4-methoxyphenyl)methanone] | > 100 µM | > 100 µM | 53.9 µM | 68.3 µM | 63.1 µM |  | > 100 µM | > 100 µM | 53.2 µM | 91.7 µM | 71.2 µM |  |  |  |  |  |
| Cc1cc(C)n(-c2nnc3n2NC(c2cc(F)c(F)c(F)c2)C(C(=O)c2ccccc2)S3)n1 (racemic) [5 k, ( ±)-(3-(3,5-Dimethyl-1H-pyrazol-1-yl)-6-(3,4,5-trifluorophenyl)-6,7-dihydro-5H-[1,2,4]triazole [3,4-b][1,3,4]thiadiazin-7-yl)(phenyl)methanone] | > 100 µM | > 100 µM | > 100 µM | > 100 µM | > 100 µM |  | > 100 µM | > 100 µM | > 100 µM | > 100 µM | > 100 µM |  |  |  |  |  |
| Cc1cc(C)n(-c2nnc3n2NC(c2cccs2)C(C(=O)c2ccc([N+](=O)[O-])cc2)S3)n1 (racemic) [5 s, ( ±)-(3-(3,5-Dimethyl-1H-pyrazol-1-yl)-6-(thiophen-2-yl)-6,7-dihydro-5H-[1,2,4]triazolo[3,4-b][1,3,4]thiadiazin-7-yl)(4-nitrophenyl)methanone] | > 100 µM | > 100 µM | > 100 µM | > 100 µM | > 100 µM |  | > 100 µM | > 100 µM | > 100 µM | > 100 µM | > 100 µM |  |  |  |  |  |
| CN[C@@H]1C[C@H]2O[C@@](C)([C@@H]1OC)n1c3ccccc3c3c4c(c5c6ccccc6n2c5c31)C(=O)NC4 [STS, staurosporine, reference compound] |  |  |  |  |  |  |  |  |  |  |  |  |  |  | 0.0229 ± 0.0021 µM | 0.0007 ± 0.0002 µM |
